Reference: paper PMC4519694 (Nature neuroscience, 2015)
Peptide text beside a SMILES is read from it.

Tests used:
animals = details: ref [35]–[37]; cited from earlier work
PDE4 = details: ref [35]–[37]; cited from earlier work
humans = details: ref [35]–[37]; cited from earlier work
PDE4 (PKA site) = assay: PDE4 phosphorylation at the PKA site in striatal slices; assay type: cell-based, mouse
Procedure, shortened: (§1)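 Acute mouse striatal slices, drug-treated, analysed by quantitative immunoblot. Phospho-specific signals normalized to the matching total-protein blot; loading normalized to β-actin, GAPDH and/or Coomassie. The PDE4 PKA-site antibody was an affinity-purified polyclonal, phosphorylation state-specific. Mean ± s.e.m.; t-test or ANOVA with Bonferroni post hoc.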

PDE4B1 (PKA site) = assay: PKA-mediated PDE4 phosphorylation in PC12 cells; assay type: cell-based; details: FSK 10 µM, n = 8 reactions, WT vs S145A at 3 min *P = 0.0241, at 15 min ***P < 0.0001
[1] = target: PDE4B1 phosphorylation by Cdk5 (Homo sapiens, UniProt Q00535); assay: In vitro Cdk5-dependent phosphorylation of PDE4; assay type: biochemical, rat
PDE4B1 phosphorylation by Cdk5, sequence (Q00535 whole entry): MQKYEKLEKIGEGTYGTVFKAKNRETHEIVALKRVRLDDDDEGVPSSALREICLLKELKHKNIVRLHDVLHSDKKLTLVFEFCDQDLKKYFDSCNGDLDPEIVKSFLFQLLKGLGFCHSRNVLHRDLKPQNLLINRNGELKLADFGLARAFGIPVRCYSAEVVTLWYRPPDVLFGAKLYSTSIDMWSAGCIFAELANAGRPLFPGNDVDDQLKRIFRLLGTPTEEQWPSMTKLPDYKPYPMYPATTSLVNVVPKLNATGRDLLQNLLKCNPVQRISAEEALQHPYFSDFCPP
PDE4B1 phosphorylation by Cdk5, sequence (Q15078 99-307 partner limits assumed): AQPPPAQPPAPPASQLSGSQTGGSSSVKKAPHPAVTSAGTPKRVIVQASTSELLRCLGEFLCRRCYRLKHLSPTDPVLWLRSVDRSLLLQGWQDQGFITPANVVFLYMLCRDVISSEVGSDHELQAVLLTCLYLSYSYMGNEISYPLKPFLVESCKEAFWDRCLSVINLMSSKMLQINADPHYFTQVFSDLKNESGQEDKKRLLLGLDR

cAMP in striatal slices = assay: cAMP level in striatal slices; assay type: cell-based, mouse
CREB (Ser133) = assay: Phospho-Ser133 CREB in striatal slices; assay type: cell-based, mouse; details: 50 µM roscovitine, n = 3-6
Procedure, shortened: as §1

PDE = PDE activity in striatal lysates; assay type: biochemical, mouse; details: n = 4 slices
synapsin (Ser9) = assay: Phospho-Ser9 synapsin in striatal slices; assay type: cell-based, mouse; details: 50 µM roscovitine, n = 3-6
Procedure, shortened: as §1

DARPP-32 (Thr34) = assay: Phospho-Thr34 DARPP-32 in striatal slices; assay type: cell-based, mouse; details: 50 µM roscovitine, n = 3-6
Procedure, shortened: (§2)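 Acute mouse striatal slices were exposed to test compound and analysed by quantitative immunoblotting. Phospho-specific signals were normalized to the corresponding total-protein blots, and loading to β-actin, GAPDH and/or coomassie staining. Values are mean ± s.e.m.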

[2] = test system: AMPA receptor subunit GluR1 (Ser845); assay: Phospho-Ser845 GluR1 in striatal slices; assay type: cell-based, mouse; details: 50 µM roscovitine, n = 3-6
Procedure, shortened: as §2

mice = assay: Forced swim test; assay type: in vivo, mouse; details: infusion into NAc, two-trial FST, n = 5-7 (Supplementary Fig. 12c)
Procedure, shortened: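 Bilateral stereotaxic infusion into NAc under isoflurane (AP +1.50 mm from bregma, ML ±1.4 mm, DV −3.90 mm), 1 µl per hemisphere of peptide (115 µM) or PKA inhibitor (45 µM). Testing followed 90 min after peptide or 45 min after inhibitor. Mice aged 10–12 weeks swam in a glass cylinder of 25°C water for 10 min, then 8 min 24 h later. Two researchers, blind to treatment, scored immobility at 2–6 min.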

NMDA receptor = NMDA receptor current, whole-cell recording in striatal neurons; assay type: cell-based, mouse; details: D-APV 50 µM; NMDA 100 µM; -70 mV

In the case of `COc1ccc(C2CNC(=O)C2)cc1OC1CCCC1` (centres unmarked) [rolipram, 4-[3-(cyclopenotoxyl)-4-methoxyphenyl]-2-pyrrolidone], the “behavioral responses to stressors” value (animals) is given as “affect behavioral responses to stressors in animals”, the cAMP (PDE4) is given as “elevate cAMP” and the antidepressant activity (humans) is given as “have antidepressant activity in humans”.

With `C=C[C@@]1(C)CC(=O)[C@]2(O)[C@@]3(C)[C@@H](O)CCC(C)(C)[C@@H]3[C@H](O)[C@H](OC(C)=O)[C@@]2(C)O1` [forskolin] the “PDE4 phosphorylation by PKA” value (PDE4 (PKA site); striatal slices (Supplementary Fig. 1e)) was “increased PDE4 phosphorylation by PKA” and the “PKA-mediated PDE4 phosphorylation after forskolin, S145A PDE4B1 versus WT” value (PDE4B1 (PKA site)) was “reduced PKA-mediated PDE4 phosphorylation”.

`CC[C@H](C)[C@H](NC(=O)[C@H](CCCCN)NC(=O)[C@@H](NC(=O)[C@H](CCC(N)=O)NC(=O)[C@@H](N)CCCNC(=N)N)[C@@H](C)CC)C(=O)N[C@@H](Cc1c[nH]c2ccccc12)C(=O)N[C@@H](Cc1ccccc1)C(=O)N[C@@H](CCC(N)=O)C(=O)N[C@@H](CC(N)=O)C(=O)N[C@@H](CCCNC(=N)N)C(=O)N[C@@H](CCCNC(=N)N)C(=O)N[C@@H](CCSC)C(=O)N[C@@H](CCCCN)C(=O)N[C@@H](Cc1c[nH]c2ccccc12)C(=O)N[C@@H](CCCCN)C(=O)N[C@@H](CCCCN)C(=O)N[C@@H](CCC(=O)O)C(=O)N[C@@H](CO)C(=O)N[C@@H](Cc1ccccc1)C(=O)N[C@@H](CC(C)C)C(=O)N[C@@H](Cc1ccc(O)cc1)C(=O)N[C@@H](CCCNC(=N)N)C(=O)N[C@@H](CO)C(=O)N[C@@H](CC(=O)O)C(=O)N[C@@H](CO)C(=O)N[C@@H](CC(=O)O)C(=O)N[C@@H](Cc1ccc(O)cc1)C(=O)N[C@@H](CC(=O)O)C(=O)N[C@@H](CC(C)C)C(=O)N[C@@H](CO)C(=O)N1CCC[C@H]1C(=O)N[C@@H](CCCCN)C(=O)N[C@@H](C)C(=O)N[C@@H](CCSC)C(=O)O` [PDE4-siP] (H-RQIKIWFQNRRMKWKKESFLYRSDSDYDLSPKAM-OH) gave an IC50 [1] of 13 µM.

For `CC[C@H](CO)Nc1nc(NCc2ccccc2)c2ncn(C(C)C)c2n1` [roscovitine], the cAMP level (cAMP in striatal slices; Ros, n = 3 slices, *P = 0.0216) was “increase cAMP to similar levels”, the “PKA-dependent phosphorylation of CREB (Ser133)” value (CREB (Ser133)) was “induced PKA-dependent phosphorylation” and the PDE activity (PDE; roscovitine 10 µM, *P = 0.011) was “attenuates PDE activity”. The PDE activity (PDE; roscovitine 50 µM, **P = 0.0037) was “attenuates PDE activity”, the “PKA-dependent phosphorylation of synapsin (Ser9)” value (synapsin (Ser9)) was “induced PKA-dependent phosphorylation” and the “phosphorylation of DARPP-32 (Thr34)” value (DARPP-32 (Thr34)) was “increased phosphorylation”. The “phosphorylation of GluR1 (Ser845)” value [2] was “increased phosphorylation”.

With `Oc1cc2c(c(Cl)c1O)CCNCC2c1ccccc1` (centres unmarked) [SKF81297] the cAMP level (cAMP in striatal slices; SKF81297 (1 µM, 10 min unless stated otherwise), n = 4 slices, **P = 0.0030) was “increase cAMP to similar levels”.

With “RRRRRRR- ESFLYRSDSDYDLSPKAM [poly-arginine tagged PDE4 peptide]” the FST performance (mice) was “analogical effect on FST performance”.

With `N[C@H](CCCP(=O)(O)O)C(=O)O` [D-APV] the NMDA-evoked current (NMDA receptor) was “blocked”.

With `CCNC(=O)[C@H]1O[C@@H](n2cnc3c(N)nc(NCCc4ccc(CCC(=O)O)cc4)nc32)[C@H](O)[C@@H]1O` [CGS21680] the “PKA-mediated PDE4 phosphorylation in response to CGS21680” value (PDE4 (PKA site); 5 µM, 2 min, Cdk5 cKO striatum, n = 4 slices from 2 mice, WT CGS vs cKO CGS *P = 0.0354) was “Loss of PKA-mediated PDE4 phosphorylation”.
